In ChEMBL document CHEMBL1158528, “Synthesis of structurally simplified analogues of aplidinone A, a pro-apoptotic marine thiazinoquinone” (Bioorg Med Chem, 2010):
Activity calls are given as the source filed them. The rule behind the calls is not given here.

What was measured:
[1] = tested on: Jurkat; test: Cytotoxicity against human Jurkat cells after 24 hrs by PI staining based flow cytometry; type: functional, cell-based
In short: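 Jurkat cells (10^6) were exposed to increasing concentrations for 24 h, then stained with propidium iodide (10 µg/mL in PBS) for 1 min at room temperature. Membrane-compromised cells were counted immediately by flow cytometry with 488 nm excitation.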

[2] = tested on: Jurkat; test: Cell cycle arrest in human Jurkat cells assessed as increase in apoptotic cells after 24 hrs by flow cytometry; type: functional, cell-based
In short: (§1)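 Jurkat cells in RPMI 1640 with 10% FBS, 2 mM glutamine and antibiotics, at 37 °C and 5% CO2, were treated for 24 h. Cells were fixed in 70% ethanol for 24 h at 4 °C, washed with PBS containing 4% glucose, and digested with RNase A (50 U/mL) plus PI staining for 1 h at RT. The subdiploid (sub-G0/G1) fraction was measured by flow cytometry.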

[3] = tested on: HeLa; test: Cytotoxicity against human HeLa cells after 48 hrs by calcein-AM assay; type: functional, cell-based
In short: (§2)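 Adherent lines were grown in DMEM with 10% heat-inactivated FBS, 2 mM glutamine, penicillin and streptomycin, seeded at 10^4 cells/well, and exposed to increasing concentrations for 48 h. DMSO stocks were diluted in medium, with final DMSO ≤1%. Calcein-AM (1 µM final) was added for 60 min, stopped on ice, and cells were washed twice with cold HBSS. Fluorescence was read at 485/535 nm to derive IC50.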

[4] = tested on: HCT-116; test: Cytotoxicity against human HCT116 cells after 48 hrs by calcein-AM assay; type: functional, cell-based; details: HCT-116, 48 h; in short: as §2
[5] = Cytotoxicity against human 293T cells after 48 hrs by calcein-AM assay; type: cell-based; details: HEK-293T; in short: as §2
[6] = tested on: A549; test: Cytotoxicity against human A549 cells after 48 hrs by calcein-AM assay; type: functional, cell-based; details: A549, 48 h; in short: as §2
[7] = tested on: AGS; test: Cytotoxicity against human AGS cells after 48 hrs by calcein-AM assay; type: functional, cell-based; in short: as §2
[8] = tested on: Jurkat; test: Cell cycle arrest in human Jurkat cells assessed as apoptotic cells at 25 uM after 24 hrs by flow cytometry; type: functional; in short: as §1
[9] = tested on: Jurkat; test: Cell cycle arrest in human Jurkat cells assessed as apoptotic cells at 10 uM after 24 hrs by flow cytometry; type: functional; in short: as §1
[10] = tested on: Jurkat 5.1 (human); test: Inhibition of TNF-alpha-induced NF-kappaB activation in human Jurkat 5.1 cells by luciferase assay relative to control

CCCCCCCCCCCCCCC1=C(OC)C(=O)C2=C(NCCS2(=O)=O)C1=O
IC50 [1]: > 50 µM

CCCCCCCCC1=C(OC)C(=O)C2=C(NCCS2(=O)=O)C1=O
Activity [2]: Active
IC50 [1]: > 50 µM

CCCCCCCCCCCCCCC1=C(OC)C(=O)C2=C(C1=O)S(=O)(=O)CCN2
IC50 [3]: 47.9 µM
IC50 [4]: 44.8 µM
IC50 [5]: 47.9 µM
IC50 [6]: 50.8 µM
IC50 [7]: 45 µM
IC50 [1]: > 50 µM

CCCCCCCCC1=C(OC)C(=O)C2=C(C1=O)S(=O)(=O)CCN2
Activity [8]: 45%
Activity [9]: 26.5%
Activity [10]: Active
IC50 [3]: 24.8 µM
IC50 [4]: 14.1 µM
IC50 [5]: 8.7 µM
IC50 [6]: 13 µM
IC50 [7]: 7.2 µM
IC50 [1]: 20.7 µM

COC1=C(C/C=C(\C)CCC=C(C)C)C(=O)C2=C(C1=O)S(=O)(=O)CCN2 [APLIDINONE A]
IC50 [1]: 44.5 µM

CCC1=C(OC)C(=O)C2=C(NCCS2(=O)=O)C1=O
Activity [2]: Active
Activity [10]: inactive
IC50 [1]: > 50 µM

CCC1=C(OC)C(=O)C2=C(C1=O)S(=O)(=O)CCN2
Activity [2]: Active
Activity [8]: 9.6%
IC50 [3]: > 50 µM
IC50 [4]: > 50 µM
IC50 [5]: 32.6 µM
IC50 [6]: > 50 µM
IC50 [7]: > 50 µM
IC50 [1]: > 50 µM
